Results from ChEMBL document CHEMBL1132271, “1-Benzopyran-4-one antioxidants as aldose reductase inhibitors” (J Med Chem, 1999).

What was measured:
[1] = target: Aldo-keto reductase family 1 member B1 (Bos taurus) (UniProt P16116); assay: The compound was tested for Inhibitory effect uM; conditions: concentration not given here
[2] = target: T1, Aldo-keto reductase family 1 member B1 (Bos taurus, UniProt P16116); assay: Inhibition of Aldose reductase 2 of bovine lens
Method in brief: (§1)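 ALR2 partly purified from bovine lens (DEAE chromatography), 3.5 mU/mL. Run at 37 °C with 4.7 mM D,L-glyceraldehyde and 0.11 mM NADPH in 0.25 M sodium phosphate pH 6.80 with 0.38 M ammonium sulfate. Inhibitor added in DMSO, 1% final. Blank without substrate.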

[3] = target: T2, Aldo-keto reductase family 1 member A1 (Bos taurus, UniProt Q3ZCJ2); assay: The compound was tested for Inhibitory effect against Aldose reductase 1 in bovine kidneys
Method in brief: (§2)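 Run at 37 °C with 20 mM D-glucuronate and 0.12 mM NADPH in 0.1 M sodium phosphate pH 7.20. Inhibitor added in DMSO, 1% final. Blank without substrate.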

[4] = target: Aldo-keto reductase family 1 member B1 (Bos taurus) (UniProt P16116); assay: (§3) Compound was tested for Ratio of IC50(ALR1)/(ALR2)
Method in brief: (§4)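 Ratio of IC50 values. ALR1 (bovine kidney; 20 mM D-glucuronate, 0.12 mM NADPH, pH 7.20) and ALR2 (bovine lens; 4.7 mM D,L-glyceraldehyde, 0.11 mM NADPH, pH 6.80). Both enzymes at 3.5 mU/mL, 37 °C, 1% DMSO. IC50 from log dose–inhibition curves in duplicate.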

Liposome [5] = assay: Antioxidant action tested inAAPH-induced malondialdehyde (MDA) liposomes after 40 min; type: functional, subcellular
Method in brief: (§5)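 Lipid (LA, 2 mg/mL) suspended in 50 mM Tris pH 7.4 and extruded into micelles with test antioxidant at 0.2 mM final. Peroxidation started with AAPH (10 mM), 37 °C in shaking water bath. Aliquots taken at intervals, mixed with 20% TCA, then 0.67% TBA, boiled 10 min, hexane-extracted. MDA read at 535 nm (ε 1.49×10^5). Means ± SE.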

Liposome [6] = assay: Antioxidant action tested in AAPH-induced malondialdehyde (MDA) liposomes after 30 min; type: functional; method in brief: as §5
Liposome [7] = assay: Antioxidant action tested in AAPH-induced malondialdehyde (MDA) liposomes after 5 min; type: functional; method in brief: as §5
Liposome [8] = assay: Antioxidant action tested in AAPH-induced malondialdehyde (MDA) liposomes after 60 min; type: functional; method in brief: as §5
Liposome [9] = assay: Antioxidant action tested in AAPH-induced malondialdehyde (MDA) liposomes after 15 min; type: functional; method in brief: as §5
[10] = target: Aldo-keto reductase family 1 member B1 (Bos taurus) (UniProt P16116); assay: The compound was tested for Inhibitory effect against ALR2 in bovine lenses at 77 uM; type: tissue-based; conditions: Lens of camera-type eye; method in brief: as §1
[11] = target: T1, Aldo-keto reductase family 1 member B1; assay: Inhibition of ALR2 (aldose reductase) of bovine lens; method in brief: as §1
[12] = Proton dissociation constant pKa was determined at 25 degree C; type: physicochemical
Method in brief: (§6)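 Compound solution added to buffers at ionic strength 0.1 M, pH stepped by 0.25 unit. UV–vis spectra recorded and pH measured with a calibrated electrode. pKa calculated from absorbance change at λmax of the dissociated form, then corrected for ionic strength.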

Liposome [13] = assay: Antioxidant action tested in AAPH-induced malondialdehyde (MDA) of liposomes after 30 min; type: functional; method in brief: as §5
Liposome [14] = assay: Antioxidant action tested in AAPH-induced malondialdehyde (MDA) of liposomes after 40 min; type: functional; method in brief: as §5
Liposome [15] = assay: Antioxidant action tested in AAPH-induced malondialdehyde (MDA) of liposomes after 5 min; type: functional; method in brief: as §5
Liposome [16] = assay: Antioxidant action tested in AAPH-induced malondialdehyde (MDA) of liposomes after 15 min; type: functional; method in brief: as §5
Liposome [17] = assay: Antioxidant action tested in AAPH-induced malondialdehyde (MDA) of liposomes after 60 min; type: functional; method in brief: as §5
[18] = The compound was tested for the pKa (+/-SD) values at 25 degree C; type: physicochemical; method in brief: as §6
[19] = test system: Aldo-keto reductase family 1 member A1, aldehyde reductase ALR1 (Bos taurus); assay: The compound was tested for Inhibitory effect uM; conditions: concentration not given here
[20] = as §3; method in brief: as §4
[21] = target: T2, Aldo-keto reductase family 1 member A1; assay: The compound was tested for Inhibitory effect against ALR1 in bovine kidneys; type: tissue-based, Kidney; method in brief: as §2

T2 sequence (Q3ZCJ2 2-325 limits assumed): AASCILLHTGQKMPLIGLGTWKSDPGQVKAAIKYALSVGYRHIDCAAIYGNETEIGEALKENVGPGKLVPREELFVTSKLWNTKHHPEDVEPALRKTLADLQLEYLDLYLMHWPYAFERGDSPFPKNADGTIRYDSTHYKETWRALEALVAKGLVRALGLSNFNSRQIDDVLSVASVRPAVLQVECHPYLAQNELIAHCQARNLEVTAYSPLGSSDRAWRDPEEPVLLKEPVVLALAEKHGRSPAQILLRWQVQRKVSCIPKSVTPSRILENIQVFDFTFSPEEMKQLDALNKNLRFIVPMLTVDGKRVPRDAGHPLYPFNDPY

`COc1ccc2c(=O)cc(Cc3ccc(O)cc3)oc2c1` gave an inhibition [1] of 37%.

In the case of `O=c1cc(C(c2ccccc2)c2ccccc2)oc2cc(O)ccc12`, the IC50 [2] is reported as 10.9 µM.

`O=c1cc(Cc2ccc(O)cc2)oc2cc(O)ccc12` showed an IC50 [3] of 16.8 µM, a Ratio [4] of 6.7 and an IC50 [2] of 2.5 µM. The Activity (Liposome [5]) was 2.1 nM ml-1, the Activity (Liposome [6]) was 1.9 nM ml-1 and the Activity (Liposome [7]) was 2.02 nM ml-1. The Activity (Liposome [8]) was 1.81 nM ml-1 and the Activity (Liposome [9]) was 1.95 nM ml-1.

Molecule `O=c1c(Cc2ccc(-c3ccccc3)cc2)c(Cc2ccc(O)cc2)oc2cc(O)ccc12` has an inhibition [1] of 0%.

`COc1ccc2c(=O)c(Cc3ccc(O)cc3)coc2c1` gave an inhibition [10] of 18%.

For `O=C(O)c1ccc2c(=O)cc(Cc3ccc(O)cc3)oc2c1`, the IC50 [2] was 10.9 µM.

In the case of `O=c1c(O)c(-c2ccccc2)oc2ccccc12`, the inhibition [1] is reported as 0%.

`O=c1ccoc2cc(O)ccc12` showed an IC50 [3] of 114 µM, a Ratio [4] of 1 and an IC50 [2] of 137 µM.

With `O=c1cc(-c2ccc(O)c(O)c2)oc2cc(O)cc(O)c12` [LUTEOLIN] the IC50 [11] was 9.57 µM.

In the case of `COc1ccc(Cc2cc(=O)c3ccc(O)cc3o2)cc1`, the pKa [12] is reported as 7.35, the IC50 [3] is reported as 16.6 µM and the Ratio [4] is reported as 2.4. For the same molecule, the IC50 [2] was 7.01 µM.

In the case of `O=c1cc(Cc2ccc(O)cc2)oc2ccc(O)cc12`, the pKa [12] is reported as 8.89, the IC50 [2] is reported as 13.1 µM and the Activity (Liposome [13]) is reported as 1.46 nM ml-1. For the same molecule, the Activity (Liposome [14]) was 1.29 nM ml-1, the Activity (Liposome [15]) was 1.19 nM ml-1 and the Activity (Liposome [8]) was 1.27 nM ml-1. The Activity (Liposome [9]) was 1.54 nM ml-1.

`O=c1c(Cc2ccccc2)c(Cc2ccc(O)cc2)oc2cc(O)ccc12` showed an IC50 [2] of 14.2 µM.

`O=c1c(Cc2ccc(O)cc2)coc2cc(O)ccc12` gave an IC50 [11] of 60.5 µM.

Molecule `O=c1cc(-c2ccc(O)c(O)c2)oc2cc(O)ccc12` has an IC50 [11] of 6.52 µM.

With `COc1ccc(Cc2cc(=O)c3ccc(OC)cc3o2)cc1` the inhibition [1] was 0%.

In the case of `O=c1cc(Cc2ccccc2)oc2cc(O)ccc12`, the IC50 [3] is reported as 39.2 µM, the Ratio [4] is reported as 5.9 and the IC50 [2] is reported as 6.61 µM.

In the case of `O=c1cc(-c2ccccc2)oc2cccc(O)c12`, the inhibition [1] is reported as 0%.

In the case of `O=c1cc(CCCc2ccc(O)cc2)oc2cc(O)ccc12`, the IC50 [2] is reported as 29.4 µM.

With `COc1ccc2c(=O)cc(-c3ccccc3)oc2c1` the inhibition [1] was 32%.

`Cc1cc(C(C)(C)C)c(O)c(C(C)(C)C)c1` showed an Activity (Liposome [16]) of 1.33 nM ml-1, an Activity (Liposome [13]) of 1.33 nM ml-1 and an Activity (Liposome [14]) of 1.23 nM ml-1. The Activity (Liposome [15]) was 1.62 nM ml-1 and the Activity (Liposome [17]) was 0.937 nM ml-1.

For `Cc1oc2cc(O)ccc2c(=O)c1Cc1ccc(O)cc1`, the IC50 [2] was 85.7 µM.

`O=c1cc(-c2ccccc2)oc2cc(O)c([N+](=O)[O-])cc12` showed a pKa [18] of 5.3, an IC50 [11] of 3.87 µM and an inhibition [19] of 27.5%.

`COc1ccc2oc(Cc3ccc(O)cc3)cc(=O)c2c1` gave an inhibition [1] of 40%.

For `O=C(O)Cc1ccc2c(=O)cc(Cc3ccc(O)cc3)oc2c1`, the IC50 [3] was 128 µM, the Ratio [4] was 98.5 and the IC50 [2] was 1.3 µM.

With `O=c1cc(Cc2ccc3ccccc3c2)oc2cc(O)ccc12` the IC50 [2] was 22.3 µM.

`O=c1cc(Cc2ccc(O)c(O)c2)oc2cc(O)ccc12` gave a Ratio [20] of 4.2, an IC50 [21] of 13.2 µM and an IC50 [11] of 3.14 µM. It also gave an Activity (Liposome [16]) of 1.18 nM ml-1, an Activity (Liposome [13]) of 1.07 nM ml-1 and an Activity (Liposome [14]) of 0.852 nM ml-1. The Activity (Liposome [15]) was 0.935 nM ml-1 and the Activity (Liposome [17]) was 1.53 nM ml-1.

`O=c1cc(CCc2ccc(O)cc2)oc2cc(O)ccc12` gave an IC50 [2] of 41 µM.
